Measured values as given in ChEMBL document CHEMBL2062453, “Lead optimization through VLAK protocol: new annelated pyrrolo-pyrimidine derivatives as antitumor agents” (2012).

Experiments:
Assay type in all cases: functional
[1] = tested on: K562; test: Cytotoxicity against human K562 cells after 48 hrs by SRB assay; conditions: K562, 48 h
Outline: (§1)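 NCI 60-cell five-dose screen. Cells grown in RPMI 1640 with 5% FBS and 2 mM glutamine, plated at 5000–40,000 cells/well, and preincubated 24 h at 37 °C in 5% CO2. Time-zero plates fixed with TCA. Five serial dilutions of DMSO stock added, then 48 h exposure. TCA fixation, 0.4% SRB staining, absorbance read at 515 nm. GI50 from [(Ti−Tz)/(C−Tz)]×100 = 50.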

[2] = tested on: SR; test: Cytotoxicity against human SR cells after 48 hrs by SRB assay
Outline: (§2)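 NCI 60-panel five-dose screen. Cells in RPMI 1640 with 5% FBS and 2 mM glutamine, plated at 5000–40,000 cells/well and preincubated 24 h at 37 °C under 5% CO2. Five 10-fold or half-log dilutions were added from a DMSO stock for 48 h. Cells were TCA-fixed (SR settled cells: 16% final), SRB-stained and read at 515 nm. GI50 was taken where (Ti−Tz)/(C−Tz)×100 = 50.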

[3] = tested on: NCI-H522; test: Cytotoxicity against human NCI-H522 cells after 48 hrs by SRB assay; conditions: NCI-H522, 48 h
Outline: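 Five-dose screen, 10-fold or ½-log dilutions, compound stock in DMSO. Cells were in RPMI 1640 with 5% FBS and 2 mM glutamine at 5000–40,000 cells/well, preincubated 24 h, 37 °C, 5% CO₂, with a time-zero plate TCA-fixed. After 48 h drug exposure, cells were TCA-fixed and stained with 0.4% SRB, read at 515 nm. GI50, TGI and LC50 were derived from time-zero, control and test absorbances.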

[4] = tested on: UACC-257; test: Cytotoxicity against human UACC257 cells after 48 hrs by SRB assay; conditions: UACC-257, 48 h; outline: as §2
[5] = tested on: IGROV-1; test: Cytotoxicity against human IGROV1 cells after 48 hrs by SRB assay; conditions: IGROV-1, 48 h; outline: as §1
[6] = read-out: pLC50 (the source's name) (converted)

`CSC1=Nc2c(c(C)c(-c3ccccc3)n2CCCCl)C2=NC(=O)CN12` was tested, and the GI50 [1] was 5.75 µM, the CC50 [1, 6] was over 100 µM and the TGI ([1]; read-out: pTGI) was over 100 µM. For the same molecule, the GI50 [2] was 3.47 µM, the CC50 [2, 6] was over 100 µM and the TGI ([2]; read-out: pTGI) was over 100 µM. For the same molecule, the GI50 [3] was 3.89 µM, the CC50 [3, 6] was 75.9 µM and the TGI ([3]; read-out: pTGI (converted)) was 19.1 µM. The GI50 [4] was 12.6 µM, the CC50 [4, 6] was 64.6 µM and the TGI ([4]; read-out: pTGI (converted)) was 28.2 µM. For the same molecule, the GI50 [5] was 3.55 µM, the CC50 [5, 6] was 95.5 µM and the TGI ([5]; read-out: pTGI (converted)) was 21.4 µM.
